How the values were obtained:
[1] = biological target: Growth hormone secretagogue receptor type 1 (Rattus norvegicus) (UniProt O08725); assay: Agonist activity at rat GHSR expressed in CHO cells assessed as increase in ghrelin-induced [3H]IP accumulation at 0.1 uM after 1 hr by scintillation counting relative to ghrelin; format: functional, cell-based
Method in brief: (§1)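 CHO cells stably expressing human or rat GHSR labelled 12 h with 3H-inositol (1 µCi/mL in DMEM), then exposed to ghrelin or compound at 37 °C for 1.0 h. Lysis with 20 mM formic acid, 4 °C, 4 h. Extract taken onto SPA beads, 12 h in the dark, then radioactivity counted. IP accumulation expressed as % of maximal ghrelin response at 10, 1.0 and 0.1 µM.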

[2] = biological target: 5-hydroxytryptamine receptor 2A (Homo sapiens, UniProt P28223); assay: Inhibition of 5HT2A (receptor)
Chain of 5-hydroxytryptamine receptor 2A (P28223 whole entry): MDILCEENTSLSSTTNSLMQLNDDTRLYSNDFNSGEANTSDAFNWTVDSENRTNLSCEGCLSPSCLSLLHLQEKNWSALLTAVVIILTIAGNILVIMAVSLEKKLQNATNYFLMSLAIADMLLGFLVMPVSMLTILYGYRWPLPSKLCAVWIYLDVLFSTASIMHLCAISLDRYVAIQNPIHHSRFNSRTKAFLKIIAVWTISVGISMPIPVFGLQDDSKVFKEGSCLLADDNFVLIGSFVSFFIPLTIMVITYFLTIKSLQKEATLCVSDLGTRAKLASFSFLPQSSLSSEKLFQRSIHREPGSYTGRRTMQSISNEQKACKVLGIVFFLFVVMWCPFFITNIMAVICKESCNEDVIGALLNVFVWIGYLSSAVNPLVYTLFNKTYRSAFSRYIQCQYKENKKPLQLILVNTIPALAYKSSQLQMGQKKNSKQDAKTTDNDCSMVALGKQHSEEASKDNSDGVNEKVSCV

D(3) dopamine receptor = D(3) dopamine receptor (Homo sapiens, UniProt P35462); assay: Inhibition of dopamine D3 receptor
Chain of D(3) dopamine receptor (P35462 whole entry): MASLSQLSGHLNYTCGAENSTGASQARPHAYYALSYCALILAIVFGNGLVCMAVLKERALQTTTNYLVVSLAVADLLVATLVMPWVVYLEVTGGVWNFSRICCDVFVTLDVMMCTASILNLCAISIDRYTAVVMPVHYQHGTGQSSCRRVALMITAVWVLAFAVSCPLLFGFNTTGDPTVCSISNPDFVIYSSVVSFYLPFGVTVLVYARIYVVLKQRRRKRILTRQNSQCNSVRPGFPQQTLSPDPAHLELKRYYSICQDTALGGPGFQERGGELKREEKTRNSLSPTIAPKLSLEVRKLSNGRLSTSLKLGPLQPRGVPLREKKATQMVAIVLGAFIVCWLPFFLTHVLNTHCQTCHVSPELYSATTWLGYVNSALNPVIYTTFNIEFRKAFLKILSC

Mu-type opioid receptor = Mu-type opioid receptor (Homo sapiens, UniProt P35372); assay: Inhibition of mu opioid receptor
Chain of Mu-type opioid receptor (P35372 whole entry): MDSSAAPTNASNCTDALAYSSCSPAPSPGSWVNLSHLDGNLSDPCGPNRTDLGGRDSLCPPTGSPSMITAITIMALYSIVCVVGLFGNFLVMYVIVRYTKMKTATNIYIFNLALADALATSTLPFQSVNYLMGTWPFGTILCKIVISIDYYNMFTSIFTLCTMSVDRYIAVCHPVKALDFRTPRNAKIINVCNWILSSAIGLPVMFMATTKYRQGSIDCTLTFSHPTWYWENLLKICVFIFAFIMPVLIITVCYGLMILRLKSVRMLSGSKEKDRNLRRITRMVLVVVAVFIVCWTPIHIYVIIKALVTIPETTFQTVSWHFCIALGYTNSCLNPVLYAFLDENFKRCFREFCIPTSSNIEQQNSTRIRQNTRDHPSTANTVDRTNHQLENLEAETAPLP

[3] = biological target: Growth hormone secretagogue receptor type 1 (Rattus norvegicus) (UniProt O08725); assay: Agonist activity at rat GHSR expressed in CHO cells assessed as increase in ghrelin-induced [3H]IP accumulation at 1 uM after 1 hr by scintillation counting relative to ghrelin; format: functional, cell-based; method in brief: as §1
[4] = biological target: Growth hormone secretagogue receptor type 1 (Rattus norvegicus) (UniProt O08725); assay: Agonist activity at rat GHSR expressed in CHO cells assessed as increase in ghrelin-induced [3H]IP accumulation at 10 uM after 1 hr by scintillation counting relative to ghrelin; format: functional, cell-based; method in brief: as §1
[5] = biological target: T1, Growth hormone secretagogue receptor type 1 (Homo sapiens, UniProt Q92847); assay: Antagonist activity at human GHSR expressed in CHOK1 cells assessed as inhibition of ghrelin-induced intracellular calcium flux by aequorin flash luminescence assay; format: functional, cell-based, CHO-K1
Method in brief: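 Aequorin flash luminescence in CHO-K1 cells stably co-expressing human ghrelin receptor and aequorin. […] IC50 values are means of three determinations.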

[6] = biological target: Muscarinic acetylcholine receptor M3 (Homo sapiens, UniProt P20309); assay: Inhibition of muscarinic M3 receptor
Chain of Muscarinic acetylcholine receptor M3 (P20309 whole entry): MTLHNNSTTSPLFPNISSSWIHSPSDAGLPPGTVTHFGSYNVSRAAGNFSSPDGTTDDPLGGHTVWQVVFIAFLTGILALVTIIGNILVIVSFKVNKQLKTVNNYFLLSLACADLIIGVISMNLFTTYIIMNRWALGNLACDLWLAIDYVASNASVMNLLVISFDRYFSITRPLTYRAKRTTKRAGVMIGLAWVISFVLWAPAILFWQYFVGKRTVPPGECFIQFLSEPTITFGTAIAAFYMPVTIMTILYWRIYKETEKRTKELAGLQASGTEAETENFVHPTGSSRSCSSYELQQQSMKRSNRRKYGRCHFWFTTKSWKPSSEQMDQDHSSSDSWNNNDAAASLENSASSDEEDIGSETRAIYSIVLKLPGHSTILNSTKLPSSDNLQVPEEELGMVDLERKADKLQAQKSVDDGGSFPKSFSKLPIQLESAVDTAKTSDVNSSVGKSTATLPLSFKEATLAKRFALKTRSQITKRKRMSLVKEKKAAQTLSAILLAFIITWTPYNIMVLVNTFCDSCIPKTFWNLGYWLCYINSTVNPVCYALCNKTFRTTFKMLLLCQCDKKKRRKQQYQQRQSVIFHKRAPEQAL

[7] = biological target: Sodium-dependent serotonin transporter (Homo sapiens, UniProt P31645); assay: Inhibition of SERT
Chain of Sodium-dependent serotonin transporter (P31645 whole entry): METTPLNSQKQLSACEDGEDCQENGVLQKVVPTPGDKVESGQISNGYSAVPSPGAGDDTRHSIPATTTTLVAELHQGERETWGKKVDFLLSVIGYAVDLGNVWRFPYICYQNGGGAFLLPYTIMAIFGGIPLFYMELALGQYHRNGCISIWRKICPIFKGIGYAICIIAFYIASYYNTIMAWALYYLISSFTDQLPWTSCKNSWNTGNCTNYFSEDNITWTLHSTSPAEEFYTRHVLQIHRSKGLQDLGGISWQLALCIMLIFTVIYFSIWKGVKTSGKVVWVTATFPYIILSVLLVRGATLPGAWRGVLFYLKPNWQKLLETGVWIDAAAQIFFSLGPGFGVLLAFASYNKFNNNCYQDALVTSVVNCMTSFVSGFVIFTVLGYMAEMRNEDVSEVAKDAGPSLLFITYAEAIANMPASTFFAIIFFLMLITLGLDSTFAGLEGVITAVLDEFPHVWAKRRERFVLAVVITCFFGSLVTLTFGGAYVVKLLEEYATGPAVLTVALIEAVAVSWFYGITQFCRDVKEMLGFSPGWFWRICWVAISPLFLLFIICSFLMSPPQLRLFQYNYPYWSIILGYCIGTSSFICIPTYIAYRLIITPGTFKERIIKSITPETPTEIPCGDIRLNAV

[8] = biological target: Sodium-dependent noradrenaline transporter (Homo sapiens, UniProt P23975); assay: Inhibition of NET
Chain of Sodium-dependent noradrenaline transporter (P23975 whole entry): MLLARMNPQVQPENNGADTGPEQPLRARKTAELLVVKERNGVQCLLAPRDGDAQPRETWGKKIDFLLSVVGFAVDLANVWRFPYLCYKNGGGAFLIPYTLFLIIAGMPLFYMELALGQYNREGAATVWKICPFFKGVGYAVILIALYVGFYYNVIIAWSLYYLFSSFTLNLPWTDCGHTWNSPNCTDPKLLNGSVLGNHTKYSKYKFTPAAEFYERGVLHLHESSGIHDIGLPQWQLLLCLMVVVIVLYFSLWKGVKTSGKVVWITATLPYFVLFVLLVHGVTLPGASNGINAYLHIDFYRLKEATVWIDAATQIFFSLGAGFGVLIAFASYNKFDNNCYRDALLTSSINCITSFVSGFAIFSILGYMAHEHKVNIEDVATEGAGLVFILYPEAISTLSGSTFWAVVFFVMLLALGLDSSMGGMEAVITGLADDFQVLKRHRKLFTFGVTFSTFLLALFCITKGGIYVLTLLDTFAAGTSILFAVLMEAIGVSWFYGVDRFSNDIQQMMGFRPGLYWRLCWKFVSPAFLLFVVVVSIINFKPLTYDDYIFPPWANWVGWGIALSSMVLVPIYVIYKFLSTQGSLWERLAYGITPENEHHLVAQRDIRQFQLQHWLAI

D(2) dopamine receptor = D(2) dopamine receptor (Homo sapiens, UniProt P14416); assay: Inhibition of dopamine D2 receptor
Chain of D(2) dopamine receptor (P14416 whole entry): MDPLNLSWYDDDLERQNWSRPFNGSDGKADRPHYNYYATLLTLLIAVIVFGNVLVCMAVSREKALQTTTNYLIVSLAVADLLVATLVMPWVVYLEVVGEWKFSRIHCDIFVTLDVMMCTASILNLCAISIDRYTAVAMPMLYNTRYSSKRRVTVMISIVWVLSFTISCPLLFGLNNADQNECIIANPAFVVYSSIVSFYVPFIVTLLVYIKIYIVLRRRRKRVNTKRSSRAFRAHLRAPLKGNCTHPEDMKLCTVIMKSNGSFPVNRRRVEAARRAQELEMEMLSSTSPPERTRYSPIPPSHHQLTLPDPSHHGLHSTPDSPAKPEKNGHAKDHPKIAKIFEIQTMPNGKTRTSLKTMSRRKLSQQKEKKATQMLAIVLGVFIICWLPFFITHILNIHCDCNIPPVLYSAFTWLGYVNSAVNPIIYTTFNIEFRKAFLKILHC

[9] = biological target: T1, Growth hormone secretagogue receptor type 1; assay: Agonist activity at human GHSR expressed in CHO cells assessed as increase in ghrelin-induced [3H]IP accumulation at 10 uM after 1 hr by scintillation counting relative to ghrelin; format: functional, cell-based; method in brief: as §1
[10] = biological target: T2, Alpha-2A adrenergic receptor (Homo sapiens, UniProt P08913); assay: Inhibition of alpha2A adrenergic receptor
T2 sequence (P08913 whole entry): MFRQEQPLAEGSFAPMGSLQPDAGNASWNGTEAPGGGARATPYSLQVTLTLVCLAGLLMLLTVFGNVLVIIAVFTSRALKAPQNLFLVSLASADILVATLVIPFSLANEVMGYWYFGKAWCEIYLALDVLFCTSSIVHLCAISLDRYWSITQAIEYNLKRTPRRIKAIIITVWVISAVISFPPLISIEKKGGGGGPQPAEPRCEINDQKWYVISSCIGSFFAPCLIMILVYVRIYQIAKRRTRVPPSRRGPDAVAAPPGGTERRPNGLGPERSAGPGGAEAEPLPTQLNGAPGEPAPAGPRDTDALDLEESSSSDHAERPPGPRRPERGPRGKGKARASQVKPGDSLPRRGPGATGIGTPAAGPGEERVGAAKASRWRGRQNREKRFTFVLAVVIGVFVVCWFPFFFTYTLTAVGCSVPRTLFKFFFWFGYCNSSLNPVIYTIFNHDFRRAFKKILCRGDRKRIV

Histamine H2 receptor = Histamine H2 receptor (Homo sapiens, UniProt P25021); assay: Inhibition of histamine H2 receptor
Chain of Histamine H2 receptor (P25021 whole entry): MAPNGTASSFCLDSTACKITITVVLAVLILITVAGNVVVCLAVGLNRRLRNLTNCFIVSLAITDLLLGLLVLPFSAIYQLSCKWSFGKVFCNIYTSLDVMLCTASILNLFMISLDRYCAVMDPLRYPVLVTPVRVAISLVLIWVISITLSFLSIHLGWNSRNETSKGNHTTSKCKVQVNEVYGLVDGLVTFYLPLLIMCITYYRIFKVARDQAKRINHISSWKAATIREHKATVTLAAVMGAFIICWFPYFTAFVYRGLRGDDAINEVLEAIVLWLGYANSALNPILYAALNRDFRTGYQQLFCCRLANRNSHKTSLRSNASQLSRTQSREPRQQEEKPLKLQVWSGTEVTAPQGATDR

[11] = biological target: Sodium-dependent dopamine transporter (Homo sapiens, UniProt Q01959); assay: Inhibition of DAT
Chain of Sodium-dependent dopamine transporter (Q01959 whole entry): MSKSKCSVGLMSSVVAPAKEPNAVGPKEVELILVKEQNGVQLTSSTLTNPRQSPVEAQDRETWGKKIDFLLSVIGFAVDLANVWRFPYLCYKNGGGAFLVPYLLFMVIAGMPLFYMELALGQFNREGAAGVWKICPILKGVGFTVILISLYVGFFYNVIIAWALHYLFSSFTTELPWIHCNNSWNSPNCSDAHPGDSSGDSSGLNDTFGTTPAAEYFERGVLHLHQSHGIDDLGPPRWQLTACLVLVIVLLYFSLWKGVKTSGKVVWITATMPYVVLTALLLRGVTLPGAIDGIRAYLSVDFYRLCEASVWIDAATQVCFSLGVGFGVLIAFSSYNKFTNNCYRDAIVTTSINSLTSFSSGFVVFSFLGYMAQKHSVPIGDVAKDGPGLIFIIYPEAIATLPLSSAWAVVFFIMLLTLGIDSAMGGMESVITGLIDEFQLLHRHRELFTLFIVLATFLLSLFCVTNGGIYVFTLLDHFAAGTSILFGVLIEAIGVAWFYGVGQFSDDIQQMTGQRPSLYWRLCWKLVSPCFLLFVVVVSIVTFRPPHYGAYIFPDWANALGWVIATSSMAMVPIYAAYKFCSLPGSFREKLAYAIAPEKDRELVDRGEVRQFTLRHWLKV

[12] = biological target: T3, 5-hydroxytryptamine receptor 2C (Homo sapiens, UniProt P28335); assay: Inhibition of 5HT2C (receptor)
T3 sequence (P28335 whole entry): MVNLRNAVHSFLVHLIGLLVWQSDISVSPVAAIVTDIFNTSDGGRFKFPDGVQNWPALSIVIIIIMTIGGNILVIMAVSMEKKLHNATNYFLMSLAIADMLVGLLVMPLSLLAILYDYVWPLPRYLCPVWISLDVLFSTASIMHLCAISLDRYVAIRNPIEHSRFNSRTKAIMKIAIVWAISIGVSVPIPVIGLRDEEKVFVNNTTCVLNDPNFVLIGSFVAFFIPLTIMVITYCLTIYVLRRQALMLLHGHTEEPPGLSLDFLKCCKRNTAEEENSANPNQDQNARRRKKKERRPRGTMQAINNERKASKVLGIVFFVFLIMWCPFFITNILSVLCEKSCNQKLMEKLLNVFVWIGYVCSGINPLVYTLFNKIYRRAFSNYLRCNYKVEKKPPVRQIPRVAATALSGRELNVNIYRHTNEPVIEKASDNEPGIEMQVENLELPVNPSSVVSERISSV

[13] = biological target: Kappa-type opioid receptor (Homo sapiens, UniProt P41145); assay: Inhibition of kappa opioid receptor
[14] = Induction of growth hormone release from Sprague-Dawley rat pituitary cells at 1 uM after 20 mins by RIA assay relative to ghrelin; format: functional, Pituitary gland cell
Method in brief: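 Pituitary cells from 6–8-week-old male SD rats plated on poly-D-lysine and cultured 3 days at 37 °C. Washed with DMEM assay buffer (20 mM Hepes, 0.3% BSA) and held 5 min at 37 °C. Treated with rat ghrelin or compound for 20 min, then GH release measured as % of maximal ghrelin response. Means of three determinations.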

Chain of Growth hormone secretagogue receptor type 1 (Rattus norvegicus) (O08725 whole entry): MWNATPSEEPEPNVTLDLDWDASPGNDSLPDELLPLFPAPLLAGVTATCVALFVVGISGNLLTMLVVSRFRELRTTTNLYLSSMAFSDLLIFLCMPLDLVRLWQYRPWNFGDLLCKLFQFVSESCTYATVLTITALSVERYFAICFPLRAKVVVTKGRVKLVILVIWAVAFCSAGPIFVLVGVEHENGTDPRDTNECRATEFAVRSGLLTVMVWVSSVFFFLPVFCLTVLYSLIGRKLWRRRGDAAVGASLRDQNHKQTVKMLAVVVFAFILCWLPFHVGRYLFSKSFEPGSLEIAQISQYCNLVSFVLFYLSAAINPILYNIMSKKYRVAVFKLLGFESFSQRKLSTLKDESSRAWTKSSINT

Row | Activity [1] [%] | Ki [2] [µM] | Ki (D(3) dopamine receptor) [µM] | Ki (Mu-type opioid receptor) [µM] | Activity [3] [%] | Activity [4] [%] | IC50 [5] [µM] | Ki [6] [µM] | Ki [7] [µM] | Ki [8] [µM] | Ki (D(2) dopamine receptor) [µM] | Activity [9] [%] | Ki [10] [µM] | Ki (Histamine H2 receptor) [µM] | Ki [11] [µM] | Ki [12] [µM] | Ki [13] [µM] | SMILES | Activity [14] [%]
1 | 24 | > 10 | > 10 | > 10 | 14 | 14 | 0.1 | > 10 | > 10 | > 10 | > 10 | 18 | > 10 | > 10 | > 10 | > 10 | > 10 | O=C(c1ccc(-c2ccccc2)cc1)N1CCN(C(=O)c2ccc3cc[nH]c3c2)CC1 | 
2 |  | > 10 | > 10 | > 10 |  | 31 | 0.0029 | > 10 | > 10 | > 10 | > 10 | 32 | > 10 | > 10 | > 10 | > 10 | > 10 | Cc1ccccc1-c1ccc(C(=O)N2CCN(C(=O)c3ccc4cc[nH]c4c3)[C@@H](C)C2)cc1 | 18
3 |  | > 10 | > 10 | > 10 |  | 32 | 0.0021 | > 10 | > 10 | > 10 | > 10 | 35 | > 10 | > 10 | > 10 | > 10 | > 10 | C[C@H]1CN(C(=O)c2ccc(-c3ccccc3Cl)cc2)CCN1C(=O)c1ccc2cc[nH]c2c1 | 24
4 |  | > 10 | > 10 | > 10 |  | 46 | 0.012 | > 10 | > 10 | > 10 | > 10 | 45 | > 10 | > 10 | > 10 | > 10 | > 10 | COc1cccc(-c2ccc(C(=O)N3CCN(C(=O)c4ccc5cc[nH]c5c4)[C@@H](C)C3)cc2)c1 | 40
